Screening data as filed in PubChem BioAssay.
A selection: hits, their analogues and other compounds. The true share with any hit is near 3%.
PGC1a acetyl inh: lowers PGC1a acetylation signal in U2OS cells | 350,000 compounds, 0.17% hits | inhibition, % at 15.6 µM | AlphaScreen anti-acetyl-lysine; with virally co-expressed GCN5 acetyltransferase;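 active means every replicate shows inhibition of at least 40%; inconclusive means mean inhibition at least 40% but some replicate below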;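 further: 0% = neutral control wells and 100% = positive control wells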
Cneo AK release: causes C. neoformans cell lysis; 360,000 compounds, 0.2% hits; adenylate kinase release luminescence, 4 h; normalised: neutral wells 0, clomiphene wells 100; lysis activity, % at 15 µM;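 active means mean lysis activity across replicates of at least 80%, whatever share of replicates individually reach that level; inactive means mean lysis activity below 80%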
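Assay system: C. neoformans cells. Amount: yeast cell density of 5 × 10^6 cells/mL. Technique: AK luminescence. Buffer or medium: YPD. Times: static 4 h at 37 °C with compound, 1 h detection. Dosing: single-point compound dose. Read-out: lysis from increased AK signal.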
S100A4 inh HTS: inhibitors of human S100A4 binding to myosin IIA peptide; inhibition, % at 10.7 µM; AID 652163; S100A4/TAMRA-MyoIIA peptide fluorescence polarization; P26447; 360,000 compounds, 0.14% hits;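 active means mean inhibition of at least 70% across replicates, with every replicate also reaching that level; inconclusive means mean inhibition reaches 70% but some replicates fall short; inactive means mean inhibition below 70%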
Target sequence (P26447 whole entry, looked up): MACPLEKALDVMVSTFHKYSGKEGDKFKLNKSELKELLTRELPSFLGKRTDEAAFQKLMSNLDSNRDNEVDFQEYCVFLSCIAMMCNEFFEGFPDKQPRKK
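assay system = human S100A4 monomer with TAMRA-labelled myosin IIA peptide | also added = labelled myosin peptide probe, 5 nM | incubation = 5 min between mix addition and reading | control set = DMSO and TFP controls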
SIRT5 block: blocks human SIRT5 desuccinylation of peptide. 330,000 compounds, 1.1% hits. inhibition, % at 15 µM. Purified SirT5, succinyl-peptide AMC, trypsin-coupled fluorescence; in the data active means inhibition above about 15%; inconclusive means no clear call, values can overlap the other calls
Target sequence (Q9NXA8 whole entry, looked up): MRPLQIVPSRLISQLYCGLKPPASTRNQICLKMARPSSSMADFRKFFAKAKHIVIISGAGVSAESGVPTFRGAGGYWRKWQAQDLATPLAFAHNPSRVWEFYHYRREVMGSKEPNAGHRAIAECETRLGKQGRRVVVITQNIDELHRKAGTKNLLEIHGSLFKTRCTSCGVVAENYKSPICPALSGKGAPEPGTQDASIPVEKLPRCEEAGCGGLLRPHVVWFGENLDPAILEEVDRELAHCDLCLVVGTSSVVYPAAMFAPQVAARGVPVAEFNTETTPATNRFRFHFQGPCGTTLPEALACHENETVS
C2C12 statin: suppression of simvastatin myotoxicity; rescue of ATP level, % at 7.49 µM; 330,000 compounds, 0.78% hits; C2C12 myotubes + simvastatin, ATP luminescence, 48 h; scaled: DMSO 0, geranylgeraniol control 100;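 active means mean ATP rescue above about 67%, or every replicate alone reaching that limit, limit read from the data, passing the limit was not always enough; inconclusive means no clear call, values can overlap the other calls; inactive means mean under the limit and some replicate under it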;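 further: myotubes were challenged with 10 µM simvastatin during compound exposure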
Ecoli rRNA inh: inhibitors of bacterial rRNA selective over humanized ribosomes | E. coli WT GFP vs humanized-ribosome RFP mutants, fluorescence, 24 h; active compounds read low; DMSO median 0, no signal -100 | GFP signal change (wild-type ribosome), % (test concentration not listed) | 350,000 compounds, 1.6% hits | AID 720706;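 active means significant combined selectivity score with lowered wild-type GFP, culture density cut under 30%, mutant RFP and density less affected; inactive means any of these conditions unmet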
AID977621: wild-type E. coli growth inhibition versus H69 humanized strain – H69 mutant RFP, wild-type GFP, cherry-pick, dose response. shares compounds with Ecoli rRNA inh. fluorescence, 24 h. activity change, negative = inhibition at 50 µM. 1,900 tested, under 10 active;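 active means Wild-type ribosome reporter drop at least double the humanized mutant ribosome reporter drop, growth loss under a set limit; inconclusive means no clear call, values can overlap the other calls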;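 further: wild-type GFP and H69 mutant RFP strains grown together 50/50 in each well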
AID977628: growth of wild-type and h24-humanized E. coli strains – h24 mutant RFP vs wild-type GFP, cherry-pick, dose response. shares compounds with Ecoli rRNA inh. E. coli WT GFP strain growth, fluorescence, 24 h. activity change, negative = inhibition at 50 µM. 1,900 tested, under 10 active;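 active means compound lowering the normal-ribosome reporter at least twice as much as the humanized-ribosome reporter, growth loss under a set limit; inconclusive means no clear call, values can overlap the other calls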;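 further: wild-type GFP and h24 humanized RFP strains co-cultured 1 to 1 per well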
Starred values were filed as active, the others as inactive; ? = inconclusive; nt = no result given.

SMILES	PGC1a acetyl inh	Cneo AK release	S100A4 inh HTS	SIRT5 block	C2C12 statin	Ecoli rRNA inh	AID977621	others
Cc1nc2nc(-c3ccc(F)cc3)cn2nc1C	nt	nt	-11.8	5.8	nt	6.4	nt
O=S(=O)(NC1c2cccc3cccc(c23)C1Sc1ncccn1)c1ccccc1 (stereo not drawn)	nt	nt	-5.5	0.9	nt	-24.1*	-7.53	AID977628=?
CC(C(=O)Nc1nc2ccccc2s1)n1cc([N+](=O)[O-])cn1 (stereo not drawn)	nt	nt	-1.9	-0.3	nt	-18.4*	-18
CCCn1c(=S)[nH]c2sc3c(c2c1=O)CCCC3	-1.0	3.5	1.0	-5.0	-21.8	-1.1	nt
O=C(Cc1ccccc1)Nc1nc2ccccc2s1	-10.9	0.8	nt	nt	nt	nt	nt
CCOc1cc(/C=C(\CC(=O)O)c2nc3ccccc3s2)ccc1OC	nt	nt	-2.0	2.6	nt	-20.5*	-8.04	AID977628=-11.7
COc1cccc(OC)c1CNC(=O)CCSCc1ccccc1F	0.1	nt	5.5	-1.7	nt	-35.1*	3.21	AID977628=-7.14
Cc1cccc(NC(=O)C2CCN(S(=O)(=O)c3ccc4c(c3)NC(=O)CO4)CC2)c1C	3.5	-2.6	-3.9	-2.4	-3.5	-3.3	nt
CC(=O)Oc1ccc(N(c2ccccc2)S(=O)(=O)c2ccc(C)cc2)cc1	-14.5	0.7	5.3	-3.6	7.5	-24.0*	nt	AID977628=-4.96
Cc1nn(CC(=O)c2ccc(Br)s2)c(C)c1[N+](=O)[O-]	-9.8	2.5	-2.4	-1.4	nt	-21.0*	5.2	AID977628=-4.5
CC(=O)NS(=O)(=O)c1ccc(NC(=O)COc2ccc(C(=O)c3ccccc3)cc2)cc1	nt	1.4	1.8	-0.9	nt	-27.0*	?
O=C(Nc1ccc(Nc2ccccc2)cc1)c1ccc(F)cc1	-1.6	-3.8	4.5	-4.1	-29.2	-21.1*	-3.45	AID977628=-13.3
CCCNC(=O)[C@H]1[C@H](CO)[C@H]2Cn3c(ccc(-c4ccc(F)cc4)c3=O)[C@H]2N1CCC	nt	48.6	5.3	2.5	11.9	-1.2	nt
Cc1ccc(S(=O)(=O)N2CCCCC2C(=O)N2CCN(c3ccccc3F)CC2)cc1 (stereo not drawn)	nt	nt	1.1	-2.8	nt	-20.0*	4.23	AID977628=-12.4
C[C@@H]1CN([C@@H](C)CO)C(=O)CCCn2nncc2CO[C@H]1CN(C)C(=O)Nc1cccc(C(F)(F)F)c1	7.2	1.8	4.5	-2.4	11.7	-17.3*	nt	AID977628=?
CO[C@H]1CN(C)C(=O)c2cc(NC(=O)CC(F)(F)F)ccc2OC[C@H](C)NC[C@@H]1C	nt	nt	-5.9	-0.2	nt	1.5	nt
CCC(=O)Nc1ccc2c(c1)C(=O)N(C)C[C@@H](OC)[C@@H](C)CN(C(=O)NC(C)C)[C@@H](C)CO2	-12.2	2.5	2.0	-3.7	0.4	-0.7	nt
CCCN1[C@@H]2c3ccc(C4=CCCCC4)c(=O)n3C[C@H]1[C@H](CO)[C@H]2C(=O)Nc1ccccc1	nt	-2.1	3.8	4.6	-10.0	-4.3	nt
O=C(C[C@@H]1CC[C@@H](NC(=O)C2CCOCC2)[C@@H](CO)O1)Nc1ccccc1	6.5	nt	10.3	1.3	nt	2.6	nt
O=C(Nc1ccc2c(c1)[C@H]1C[C@H](CC(=O)N3CCOCC3)O[C@H](CO)[C@H]1O2)C1CCC1	6.3	2.7	nt	nt	6.2	4.1	nt
C[C@H](NC(=O)C[C@@H]1CC[C@H]2[C@@H](COC[C@@H](O)CN2Cc2cc(F)ccc2F)O1)c1ccccc1	-7.7	1.3	-0.5	6.4	-4.4	-7.8	nt
C[C@@H]1CN([C@@H](C)CO)S(=O)(=O)c2ccc(-c3cccc(F)c3)cc2O[C@H]1CN(C)C(=O)Nc1cc(F)ccc1F	-7.6	-3.6	3.2	4.7	-103.9	0.1	nt
Cc1ccc(Cc2c(-c3ccc(C#N)cc3)nc3ccc(Br)cn23)cc1	-8.0	2.5	-8.8	-6.3	-5.1	-28.4*	9	AID977628=2.87
O=C(CCCOc1ccccc1)NCCc1nc2ccccc2[nH]1	-2.1	-1.1	-2.3	-2.7	6.3	-19.1*	nt	AID977628=6.37
O=C(C[C@@H]1C=C[C@@H](NS(=O)(=O)c2ccc(F)cc2)[C@H](CO)O1)NCc1ccccc1F	6.6	nt	5.9	-3.4	nt	2.2	nt
SMILES	PGC1a acetyl inh	Cneo AK release	S100A4 inh HTS	SIRT5 block	C2C12 statin	Ecoli rRNA inh	AID977621	others
CO[C@@H]1CN(C)C(=O)c2ccc(NS(=O)(=O)c3ccccc3F)cc2OC[C@H](C)NC[C@H]1C	3.8	2.8	-6.0	-1.0	-0.9	5.1	nt
CC1Cc2cc(-c3csc(NC(=O)Cc4ccccc4)n3)ccc2N1S(C)(=O)=O (stereo not drawn)	-25.9	-0.4	6.8	3.1	0.6	-26.1*	-4.25	AID977628=-16.6
C[C@H](CO)N1C[C@H](C)[C@@H](CN(C)C(=O)c2cccc(F)c2)Oc2ncc(-c3ccccc3)cc2C1=O	-28.2	nt	nt	nt	-1.4	-7.3	nt
O=C(CCNC(=O)c1ccccc1)Nc1ccc(Cl)c(S(=O)(=O)N2CCCCC2)c1	-14.3	-0.3	1.6	-2.6	3.2	-40.8*	-15.5
COc1ccccc1C1CCN(Cc2cccc([N+](=O)[O-])c2)CC1	nt	nt	-0.7	-1.8	nt	-24.4*	nt	AID977628=?
C/C(=N\Nc1ccc(Cl)c(C(=O)O)c1)c1ccc(Br)s1	0.8	-3.3	-1.0	2.7	-2.7	-12.3	nt
Cn1c(=O)c2c(nc(N3CCOCC3)n2C/C=C/c2ccccc2)n(C)c1=O	15.2	0.3	-0.6	-1.3	nt	-18.4*	-9.2	AID977628=-11.2
COc1ccc(NC(=O)c2cccnc2SC)cc1S(=O)(=O)N1CCCCC1	nt	nt	5.4	-1.8	nt	-25.4*	?
Cc1ccc(Cn2c(N/N=C/c3ccncc3)nc3c2c(=O)n(C)c(=O)n3C)cc1	2.8	-4.6	-4.4	6.9	nt	-10.1	nt
O=C1NCCOCn2nncc2CC[C@H]1Cc1ccccc1	nt	nt	nt	nt	nt	2.9	nt
COC(=O)CNC(=O)COC(=O)c1ccc(Cl)nc1	4.7	1.7	-3.2	1.4	-9.5	-18.6*	-8.46	AID977628=-5.93
O=C(Cc1cccc(NC(=O)C2CCCN(C(=O)CCc3ccccc3)C2)c1)Nc1cccc(C(=O)N2CCCC2)c1 (stereo not drawn)	-3.1	0.1	-5.2	nt	5.7	-19.0*	?
CO[C@H]1CN(C)C(=O)c2ccc(NS(=O)(=O)c3ccc(C)cc3)cc2OC[C@H](C)NC[C@@H]1C	2.9	nt	2.3	-4.7	nt	-0.2	nt
COc1ccc(OC)c(C=C2CCc3ccccc3C2=O)c1	-17.0	2.2	2.9	-2.4	-10.3	-24.8	nt
CCC(=O)N(C)C[C@@H]1Oc2cc(C#CCN(C)C)ccc2S(=O)(=O)N([C@@H](C)CO)C[C@H]1C	8.7	-1.4	4.8	-0.2	-0.6	6.0	nt
